Assay results from ChEMBL document CHEMBL2176912, “Diphenyl purine derivatives as peripherally selective cannabinoid receptor 1 antagonists” (J Med Chem, 2012).
pKi: −log10 of the molar value.

Legend:
Cannabinoid receptor 1 [1] = biological target: T1, Cannabinoid receptor 1 (Homo sapiens, UniProt P21554); experiment: Antagonist activity at human CB1 receptor transfected in CHO-K1 cells co-expressing Galphaq16 assessed as intracellular calcium mobilization using Calcein-4 AM by fluorescence assay; format: functional, cell-based
Procedure, shortened: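 CHO-K1 cells engineered to coexpress human CB1 and Gαq16. Calcium flux read with fluorescent dye Calcein-4 AM on a plate reader. Antagonism measured as rightward shift of the CP55940 concentration–response curve. Ke = [ligand]/(DR−1), where DR is the ratio of CP55940 EC50 with and without test agent. Values are averages of 3–6 measurements.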

Cannabinoid receptor 2 = Cannabinoid receptor 2 (Homo sapiens, UniProt P34972); experiment: Displacement of [3H]CP55940 from human CB2 receptor expressed in CHO-K1 cells; format: cell-based
CHO-K1 = experiment: Selectivity ratio of Ki for human CB2 receptor expressed in CHO-K1 cells to Ki for human CB1 receptor expressed in CHO-K1 cells
Plasma = experiment: Metabolic stability in human plasma assessed as compound remaining after 60 mins; format: ADME, cell-free; settings: 1 h
Procedure, shortened: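 Pooled mixed-gender human plasma, 1 mL per sample at 37 °C. Compound at 10 μM final, sampled at 0, 30 and 60 min after 5 min preincubation. Reaction stopped with acetonitrile, LC-MS/MS quantitation; percent remaining at 60 min.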

MDCK = experiment: Permeability from apical to basolateral side in dog MDCK cells expressing MDR-1 gene; format: ADME, cell-based, Canis lupus familiaris
Procedure, shortened: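 MDCK-mdr1 cells grown on Transwell-type filters for 4 days to confluence in DMEM/F12 with 10% FBS and antibiotics. Compound applied apically at 10 μM in HBSS with 25 mM D-glucose, HEPES-buffered to pH 7.4. Incubated 1 h at 37 °C; apical and basal samples quantified by LC-MS/MS (MRM). Averages of 2–3 measurements.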

Cannabinoid receptor 1 [2] = biological target: T1, Cannabinoid receptor 1; experiment: Displacement of [3H]CP55940 from human CB1 receptor expressed in CHO-K1 cells; format: cell-based
Liver = experiment: Metabolic stability in human liver S9 fraction assessed as compound remaining after 120 mins; format: ADME, subcellular; settings: s9, 2 h
Procedure, shortened: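 Pooled mixed-gender human hepatic S9 at 1 mg/mL. Compound at 10 μM final in 50 mM potassium phosphate pH 7.4 with 3 mM MgCl2 and NADPH regeneration (NADP 1 mM, glucose-6-phosphate 5 mM, G6PDH 1 unit/mL). Triplicates incubated 0, 15, 30, 60, 120 min, stopped with 3 vol acetonitrile, LC-MS/MS against matrix standard curves; percent remaining at 120 min.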

[3] = Plasma concentration in Sprague-Dawley rat at 10 mg/kg, po after 60 mins; format: ADME, organism-based; design: dose 10 mg/kg, route oral
Procedure, shortened: (§1)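 Male Sprague–Dawley rats, 8 weeks old, given 10 mg/kg orally in food-grade corn oil. Three to four animals per time point. Plasma and unperfused brain collected at 0.5–8 h. Brain homogenized in 50:50 ethanol/water. Samples protein-precipitated with acetonitrile and analysed by LC-MS/MS on a C18 column against standards in blank matrix.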

[4] = Drug uptake in Sprague-Dawley rat brain at 10 mg/kg, po after 120 mins; format: ADME, organism-based; design: dose 10 mg/kg, route oral; settings: read-out: Drug uptake; procedure, shortened: as §1
[5] = Plasma concentration in Sprague-Dawley rat at 10 mg/kg, po after 30 mins; format: ADME, organism-based; design: dose 10 mg/kg, route oral; procedure, shortened: as §1
[6] = Plasma concentration in Sprague-Dawley rat at 10 mg/kg, po after 120 mins; format: ADME, organism-based; design: dose 10 mg/kg, route oral; procedure, shortened: as §1
Nucleic Acid [7] = experiment: Ratio of drug uptake in brain to plasma of Sprague-Dawley rat brain at 10 mg/kg, po after 480 mins; format: ADME, organism-based; design: dose 10 mg/kg, route oral; settings: 8 h
Procedure, shortened: (§2)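 Male Sprague–Dawley rats, 8 weeks old, dosed orally at 10 mg/kg in food-grade corn oil; 3–4 animals per time point. Plasma and unperfused brain collected post dose. Brain homogenized in 50:50 ethanol/water; plasma and homogenate extracted with acetonitrile and centrifuged. Analysed by LC-MS/MS against standards prepared in blank matrix. Ratio taken from brain and plasma concentrations.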

Nucleic Acid [8] = experiment: Ratio of drug uptake in brain to plasma of Sprague-Dawley rat brain at 10 mg/kg, po after 60 mins; format: ADME, organism-based; design: dose 10 mg/kg, route oral; settings: 1 h; procedure, shortened: as §2
Nucleic Acid [9] = experiment: Ratio of drug uptake in brain to plasma of Sprague-Dawley rat brain at 10 mg/kg, po after 30 mins; format: ADME, organism-based; design: dose 10 mg/kg, route oral; settings: 0.5 h; procedure, shortened: as §2
[10] = Drug uptake in Sprague-Dawley rat brain at 10 mg/kg, po after 60 mins; format: ADME, organism-based; design: dose 10 mg/kg, route oral; settings: read-out: Drug uptake; procedure, shortened: as §1
Nucleic Acid [11] = experiment: Ratio of drug uptake in brain to plasma of Sprague-Dawley rat brain at 10 mg/kg, po after 240 mins; format: ADME, organism-based; design: dose 10 mg/kg, route oral; settings: 4 h; procedure, shortened: as §2
Nucleic Acid [12] = experiment: Ratio of drug uptake in brain to plasma of Sprague-Dawley rat brain at 10 mg/kg, po after 120 mins; format: ADME, organism-based; design: dose 10 mg/kg, route oral; settings: 2 h; procedure, shortened: as §2
[13] = Plasma concentration in Sprague-Dawley rat at 10 mg/kg, po after 240 mins; format: ADME, organism-based; design: dose 10 mg/kg, route oral; procedure, shortened: as §1
[14] = Drug uptake in Sprague-Dawley rat brain at 10 mg/kg, po after 480 mins; format: ADME, organism-based; design: dose 10 mg/kg, route oral; settings: read-out: Drug uptake; procedure, shortened: as §1
[15] = Drug uptake in Sprague-Dawley rat brain at 10 mg/kg, po after 240 mins; format: ADME, organism-based; design: dose 10 mg/kg, route oral; settings: read-out: Drug uptake; procedure, shortened: as §1
[16] = Drug uptake in Sprague-Dawley rat brain at 10 mg/kg, po after 30 mins; format: ADME, organism-based; design: dose 10 mg/kg, route oral; settings: read-out: Drug uptake; procedure, shortened: as §1

T1 sequence (P21554 whole entry): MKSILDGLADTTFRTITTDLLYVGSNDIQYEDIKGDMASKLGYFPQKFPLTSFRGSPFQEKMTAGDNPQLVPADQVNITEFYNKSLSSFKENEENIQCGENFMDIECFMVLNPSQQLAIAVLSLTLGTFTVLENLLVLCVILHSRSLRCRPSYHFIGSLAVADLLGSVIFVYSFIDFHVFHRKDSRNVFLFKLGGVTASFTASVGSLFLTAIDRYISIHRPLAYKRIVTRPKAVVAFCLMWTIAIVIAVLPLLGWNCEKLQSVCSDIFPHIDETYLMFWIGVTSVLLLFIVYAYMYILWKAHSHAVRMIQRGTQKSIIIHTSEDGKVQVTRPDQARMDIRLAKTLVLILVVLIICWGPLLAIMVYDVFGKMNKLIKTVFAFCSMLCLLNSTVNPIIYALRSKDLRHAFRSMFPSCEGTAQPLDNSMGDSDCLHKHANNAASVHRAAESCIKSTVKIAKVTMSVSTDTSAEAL
Chain of Cannabinoid receptor 2 (P34972 whole entry): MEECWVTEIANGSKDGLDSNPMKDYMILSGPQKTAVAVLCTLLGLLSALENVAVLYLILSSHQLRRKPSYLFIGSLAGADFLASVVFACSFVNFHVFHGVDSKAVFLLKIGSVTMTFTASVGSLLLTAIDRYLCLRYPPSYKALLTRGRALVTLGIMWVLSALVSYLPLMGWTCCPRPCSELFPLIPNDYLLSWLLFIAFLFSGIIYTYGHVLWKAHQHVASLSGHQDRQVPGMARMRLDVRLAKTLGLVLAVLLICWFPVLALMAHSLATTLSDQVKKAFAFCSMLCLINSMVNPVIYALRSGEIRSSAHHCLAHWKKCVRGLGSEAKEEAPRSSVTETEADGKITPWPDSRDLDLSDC

| SMILES | Ke (Cannabinoid receptor 1 [1]) [nM] | pKi (Cannabinoid receptor 2) | Ratio Ki (CHO-K1) | pKi (Cannabinoid receptor 1 [2]) | other results |
| --- | --- | --- | --- | --- | --- |
| O=C(NC1CCN(c2ncnc3c2nc(-c2ccccc2Cl)n3-c2ccc(Cl)cc2)CC1)C(F)(F)F | 3.2 | – | – | – | – |
| CC(C)(C)NC(=O)NC1(c2ccccc2)CCN(c2ncnc3c2nc(-c2ccccc2Cl)n3-c2ccc(Cl)cc2)CC1 | – | 4.70 | 784 | 7.59 | Stability (Plasma): > 90%; permeability (MDCK): < 1%; Stability (Liver): 43% |
| CS(=O)(=O)N1CCC[C@@H](Nc2ncnc3c2nc(-c2ccccc2Cl)n3-c2ccc(Cl)cc2)C1 | 346 | – | – | – | – |
| CC(C)(C)OC(=O)N1CCC(Nc2ncnc3c2nc(-c2ccccc2Cl)n3-c2ccc(Cl)cc2)CC1 | 92 | 4.85 | 568 | 7.62 | – |
| CCCNC(=O)NC1(c2ccccc2)CCN(c2ncnc3c2nc(-c2ccccc2Cl)n3-c2ccc(Cl)cc2)CC1 | 99 | 5.11 | 35 | 6.66 | – |
| Cc1c(C(=O)N2CCC(C(N)=O)(c3ccccc3)CC2)nn(-c2ccc(Cl)cc2Cl)c1-c1ccc(Cl)cc1 | 0.45 | – | 1600 | – | permeability (MDCK): 8% |
| O=S(=O)(NC1CCN(c2ncnc3c2nc(-c2ccccc2Cl)n3-c2ccc(Cl)cc2)CC1)c1ccccc1 | 0.3 | 5.23 | 4890 | 8.92 | – |
| CCCNC(=O)NC1CCN(c2ncnc3c2nc(-c2ccccc2Cl)n3-c2ccc(Cl)cc2)CC1 | – | 6.82 | 5 | 7.55 | – |
| CCCCNC(=O)NC1CCN(c2ncnc3c2nc(-c2ccccc2Cl)n3-c2ccc(Cl)cc2)CC1 | – | 5.81 | 62 | 7.60 | – |
| CCCCNC(=O)N1CCC(Nc2ncnc3c2nc(-c2ccccc2Cl)n3-c2ccc(Cl)cc2)CC1 | 71 | < 4.70 | – | 5.48 | – |
| CC(C)NC(=O)NC1CCN(c2ncnc3c2nc(-c2ccccc2Cl)n3-c2ccc(Cl)cc2)CC1 | – | 5.61 | 175 | 7.85 | – |
| O=C(NC1CCN(c2ncnc3c2nc(-c2ccccc2Cl)n3-c2ccc(Cl)cc2)CC1)c1ccccc1 | 0.7 | – | – | – | – |
| CCCCNC(=O)NC1(c2ccccc2)CCN(c2ncnc3c2nc(-c2ccccc2Cl)n3-c2ccc(Cl)cc2)CC1 | – | < 4.70 | – | 6.57 | – |
| CCNC(=O)N1CCC[C@H](Nc2ncnc3c2nc(-c2ccccc2Cl)n3-c2ccc(Cl)cc2)C1 | 1150 | – | – | – | – |
| CS(=O)(=O)NC1(c2ccccc2)CCN(c2ncnc3c2nc(-c2ccccc2Cl)n3-c2ccc(Cl)cc2)CC1 | 2.9 | – | 153 | – | concentration at 1 h [3]: 767 ng/mL; concentration at 2 h [4]: 122 ng/mL; concentration at 0.5 h [5]: 752 ng/mL; concentration at 2 h [6]: 1190 ng/mL; BPR (Nucleic Acid [7]): 0.1; BPR (Nucleic Acid [8]): 0.08; BPR (Nucleic Acid [9]): 0.05; concentration at 1 h [10]: 58 ng/mL; Stability (Plasma): > 90%; permeability (MDCK): < 1%; BPR (Nucleic Acid [11]): 0.11; BPR (Nucleic Acid [12]): 0.1; Stability (Liver): > 90%; concentration at 4 h [13]: 1650 ng/mL; concentration at 8 h [14]: 89 ng/mL; concentration at 4 h [15]: 184 ng/mL; concentration at 0.5 h [16]: 38 ng/mL |
| CC(=O)N1CCC[C@@H](Nc2ncnc3c2nc(-c2ccccc2Cl)n3-c2ccc(Cl)cc2)C1 | 920 | – | – | – | – |
| CC(=O)N1CCC[C@H](Nc2ncnc3c2nc(-c2ccccc2Cl)n3-c2ccc(Cl)cc2)C1 | 4450 | – | – | – | – |
| NC(=O)C1(c2ccccc2)CCN(c2ncnc3c2nc(-c2ccccc2Cl)n3-c2ccc(Cl)cc2)CC1 | 9 | 5.26 | 3080 | 8.75 | Stability (Plasma): > 90%; permeability (MDCK): 6%; Stability (Liver): > 90% |
| CC(C)(C)OC(=O)NC1CCN(c2ncnc3c2nc(-c2ccccc2Cl)n3-c2ccc(Cl)cc2)CC1 | 11 | 5.77 | 1140 | 8.82 | – |
| NC1(c2ccccc2)CCN(c2ncnc3c2nc(-c2ccccc2Cl)n3-c2ccc(Cl)cc2)CC1 | – | 5.78 | 151 | 7.96 | permeability (MDCK): < 1% |
| CCNC(=O)NC1(c2ccccc2)CCN(c2ncnc3c2nc(-c2ccccc2Cl)n3-c2ccc(Cl)cc2)CC1 | – | 5.33 | 24 | 6.71 | – |
| CCNC1(C(N)=O)CCN(c2ncnc3c2nc(-c2ccccc2Cl)n3-c2ccc(Cl)cc2)CC1 [OTENABANT] | – | – | – | – | permeability (MDCK): 40% |
| CS(=O)(=O)N1CCC[C@H](Nc2ncnc3c2nc(-c2ccccc2Cl)n3-c2ccc(Cl)cc2)C1 | 6040 | – | – | – | – |
| CC(C)NC(=O)NC1(c2ccccc2)CCN(c2ncnc3c2nc(-c2ccccc2Cl)n3-c2ccc(Cl)cc2)CC1 | 46 | 5.05 | 27 | 6.47 | – |
| CCNC(=O)N1CCC[C@@H](Nc2ncnc3c2nc(-c2ccccc2Cl)n3-c2ccc(Cl)cc2)C1 | 1500 | – | – | – | – |
| CC(C)(C)OC(=O)NC1(c2ccccc2)CCN(c2ncnc3c2nc(-c2ccccc2Cl)n3-c2ccc(Cl)cc2)CC1 | – | 4.86 | 1960 | 8.15 | permeability (MDCK): < 1% |
| CS(=O)(=O)NC1CCN(c2ncnc3c2nc(-c2ccccc2Cl)n3-c2ccc(Cl)cc2)CC1 | – | 5.97 | 37 | 7.54 | – |
